Bioassay records deposited in PubChem by Sanford-Burnham Center for Chemical Genomics.
An excerpt weighted towards active compounds, which were near 1.5% of everything screened.
APJ antag: APJ receptor antagonism | P35414 | inhibition, % at 20 µM | actives 0.32% (n = 330,000) | CHO-K1 APJ beta-arrestin complementation, luminescence | AID 2521;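 active means inhibition above about 40% at 20 µM, limit read from the data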;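 further: cells challenged with 10 nM apelin-13 agonist together with compound; plate controls were apelin-13 plus DMSO wells for no effect and DMSO wells lacking apelin-13 for full effect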
APJ agonist: APJ receptor agonism; actives 0.11% (n = 330,000); activation, % at 20 µM; CHO-K1 APJ PathHunter beta-arrestin, luminescence; 0% DMSO wells, 100% apelin; AID 2520;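 active means activation more than six SD over the plate average, tested at 20 µM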;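 further: 0% = DMSO alone and 100% = apelin-13 at 10 nM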
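assay system = CHO-K1 APJ beta-arrestin complementation cell line | input = cell density 1000 per well | dosing = compound 20 µM once, DMSO 1% | timing = compound 90 min 25 °C, reagent 1 h | measured by = luminescence from split beta-galactosidase complementation, Galacton Star/Emerald II substrate | read-out basis = APJ agonist activity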
EBI2 block: antagonists of human EBI2 receptor; inhibition, % at 5 µM; P32249; AID 651636; EBI2 beta-arrestin recruitment, luminescence, 7a,25-OHC stimulated; actives 0.81% (n = 360,000); in the data active means inhibition above about 38%;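 further: enzyme fragment complementation signal reports receptor beta-arrestin coupling in cells; 0% = agonist plus DMSO wells and 100% = wells without agonist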
CCR6 antag: blocks CCL20-driven beta-arrestin recruitment at human CCR6 | CHO-K1 CCR6 PathHunter beta-arrestin, luminescence, CCL20-stimulated | inhibition, % at 20 µM | actives 0.49% (n = 340,000);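 active means compounds whose inhibition of the agonist-driven luminescence signal at 20 µM reaches about 50%, limit read from the data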;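 further: cells stimulated with CCL20 at 14 nM final; plate controls were DMSO with CCL20 for no effect and DMSO without agonist for full effect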
Target sequence (P51684 whole entry, looked up): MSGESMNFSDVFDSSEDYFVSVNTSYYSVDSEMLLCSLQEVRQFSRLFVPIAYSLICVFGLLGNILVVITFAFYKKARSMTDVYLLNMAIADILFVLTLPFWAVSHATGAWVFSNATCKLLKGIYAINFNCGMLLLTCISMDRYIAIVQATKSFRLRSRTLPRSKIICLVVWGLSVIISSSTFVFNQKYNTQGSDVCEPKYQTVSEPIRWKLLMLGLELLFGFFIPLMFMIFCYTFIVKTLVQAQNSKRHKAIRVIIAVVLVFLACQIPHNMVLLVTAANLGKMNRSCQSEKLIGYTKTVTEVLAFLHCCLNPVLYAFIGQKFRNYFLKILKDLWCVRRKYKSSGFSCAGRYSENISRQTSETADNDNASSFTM
CXCR6 inh: CXCR6 (human) receptor inhibition | O00574 | CHO-K1 PathHunter CXCR6 beta-arrestin, luminescence | actives 0.36% (n = 360,000) | inhibition, % at 20 µM; in the data active means inhibition above about 34%, passing the limit was not always enough;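 further: antagonist mode with CXCL16 agonist at 10 nM final; 0% = 10 nM CXCL16 with DMSO and 100% = unstimulated wells without agonist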
EBI2 antag conf: EBI2 (human) antagonism, single concentration confirmation | shares compounds with EBI2 block | EBI2 beta-arrestin luminescence, 7a,25-OHC antagonism | inhibition, % at 5 µM | actives 29% (n = 2,400);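 active means inhibition of at least 50%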
EBI2 agonist: activates EBI2, counter-screen for EBI2 antagonists | shares compounds with EBI2 block | AID 652000 | EBI2-expressing cells, agonist mode, luminescence, 60 min; 0% vehicle, 100% 7α,25-dihydroxycholesterol control | activation, % at 5 µM | 2,400 tested, under 10 active;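 active means activation of at least 50%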
bGal cs: inhibits E. coli beta-galactosidase, counter-screen for EBI2 antagonists; inhibition, % at 5 µM; AID 652176; shares compounds with EBI2 block; purified beta-galactosidase, luminescent Galacton Star, 15 min; actives 1% (n = 2,400);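 active means replicate-average signal at least 3 plate SD below neutral wells, shown as high inhibition, flagging enzyme-inhibiting false positives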;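 further: 0% = DMSO wells with enzyme and 100% = wells lacking enzyme; higher means stronger loss of beta-gal luminescence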
The depositor's hits bear a star; · = no result shown.

SMILES	APJ antag	APJ agonist	EBI2 block	CCR6 antag	CXCR6 inh	EBI2 antag conf	EBI2 agonist	bGal cs
COc1ccc2c3n(nc2c1)CCN=C3c1cc(Cl)c(N)c(Cl)c1	5	7	35	5	-14	·	·	·
O=C(CN1CCC(n2nnc3cc(C(F)(F)F)ccc32)CC1)NCc1cccs1	-1	1	58*	8	0	37	1	8
Cc1cccnc1NCc1ccc(O)c2ncccc12	6	-5	56*	9	7	22	0	7
CCC(C)(C)C1CCc2[nH]nc(C(=O)NC3CCCCC3)c2C1 (stereo unspecified)	14	8	43*	7	2	14	0	-4
O=C(/C=C/c1ccc(F)cc1)N1CCN(c2ncccn2)CC1	10	-1	93*	-2	-3	78*	-1	-5
COc1ccc(-c2sc(Nc3ccccc3)n[n+]2-c2ccccc2)cc1Br	-42	-3	18	16	6	·	·	·
O=C(CSc1ccc(Br)cc1)N1CCN(S(=O)(=O)c2ccccc2)CC1	-4	-7	90*	-5	0	67*	1	6
Cc1nn(Cc2ccc(Cl)cc2Cl)c(C)c1NC(=O)c1ccc(COc2cc(Cl)ccc2Cl)o1	-18	-6	47*	-12	-2	35	0	9
CN1C(=O)C(CC(=O)Nc2ccc(F)cc2)N(NC(=O)c2cccc(F)c2)C1=S (stereo unspecified)	10	1	4	13	-11	·	·	·
COc1cc(OC)cc(C(=O)N2CCN(C(=O)COc3ccc4ccccc4c3)CC2)c1	-8	1	85*	-6	0	68*	0	-6
CCOC(=O)c1cnn(-c2nc(-c3cccc(F)c3)cs2)c1C(F)(F)F	5	-2	48*	9	-1	43	2	3
Cc1cc(C)c(S(=O)(=O)N2CCN(C(=O)c3ccc(-n4cncn4)c([N+](=O)[O-])c3)CC2)c(C)c1	-57	5	72*	-3	-10	35	-1	-8
N#Cc1ccc(/C=C\c2nccc3c2[nH]c2ccccc23)cc1	-11	2	48*	-13	-9	25	2	3
C[C@@H]1[C@@H](Sc2ccccc2)CC(=O)O[C@@H]1c1ccc(-c2ccccc2)cc1	-14	7	10	0	-13	·	·	·
O=C1C=C(c2ccc(Cl)c(C(F)(F)F)c2)C[C@@H](c2ccc(F)cc2)C1	3	-3	19	16	-7	·	·	·
COc1ccc([C@H]2CC(=O)C=C(c3ccc4c(c3)OCO4)C2)cc1	9	-4	35	13	-4	·	·	·
CCOc1cc(CNc2ccc(Br)cc2)cc(Br)c1OCC(=O)NC(C)(C)C	-14	2	66*	18	-2	7	1	2
O=C(/C=C/c1ccc(Cl)c(C(F)(F)F)c1)N1CCN(c2ccccn2)CC1	9	-3	48*	16	-3	37	1	3
COc1cccc(/C=N/NC(=O)c2ccccc2N(Cc2ccccc2)S(=O)(=O)c2ccccc2)c1OC	-16	-2	2	1	4	·	·	·
O=C(NCc1ccc(N2CCCC2=O)cc1)c1ccc(F)cc1	4	-1	-3	3	0	·	·	·
CCOc1ccc(OCC(=O)N2CCN(S(=O)(=O)c3ccccc3)CC2)cc1	·	·	59*	·	1	28	0	-14
CCOc1ccc(S(=O)(=O)c2c(C(=O)c3ccccc3)cnc3cc4c(cc23)OCCO4)cc1	4	-1	52*	14	1	25	-1	-11
Cc1c(-n2c(O)c(C3=c4ccccc4=NC3=O)sc2=O)c(=O)n(-c2ccccc2)n1C	-37	-2	-7	-1	-5	·	·	·
O=C(NN=Cc1c[nH]c2ccccc12)NN=Cc1c[nH]c2ccccc12	·	·	74*	·	-6	62*	1	5
CCCC#Cc1cnc2c(c1)C(=O)N([C@H](C)CO)C[C@@H](C)[C@H](CN(C)S(=O)(=O)c1cccc(OC)c1)O2	·	·	8	·	0	·	·	·
SMILES	APJ antag	APJ agonist	EBI2 block	CCR6 antag	CXCR6 inh	EBI2 antag conf	EBI2 agonist	bGal cs
CCC1=NN(C(=O)c2ccccc2O)C(O)(c2ccccc2)C1 (stereo unspecified)	19	-5	9	43	20	·	·	·
COc1ccc(CN2C(=O)C(CC(=O)NCCCCc3ccccc3)CC(C(=O)N3CCCCCC3)=C2C)cc1 (stereo unspecified)	·	·	21	·	3	·	·	·
CCOC(=O)C1(CC2CCCCO2)CCN(C(=O)Nc2ccc(SC)cc2)CC1 (stereo unspecified)	8	-4	40*	14	3	19	1	2
COC(=O)[C@]12CCCCC=C1N(Cc1cccc3ccccc13)C(=O)[C@H](CC(=O)NCCCCc1ccccc1)C2	·	·	47*	·	13	36	1	4
Cc1ccc(C)c(CN2CCC(CNC(=O)Nc3ccc(Br)cc3F)CC2)c1	-15	-2	52*	13	-3	11	1	1
COc1cc(OC)c(C(=O)CCC(=O)O)cc1OC	5	-3	-11	-1	0	·	·	·
N#Cc1cc([N+](=O)[O-])ccc1NC(=O)CSc1n[nH]c(=O)[nH]c1=O	-2	-4	-23	-3	-15	·	·	·
CC(C)C[C@H]1CN([C@@H](CC(C)C)CN2CCC[C@@H]2CN2C(=S)NC[C@@H]2Cc2ccc(O)cc2)C(=S)N1CCc1ccccc1	·	·	31	·	13	·	·	·
Cc1ccc(S(=O)(=O)N2CCN(C(=O)/C=C/c3ccccc3)CC2)cc1C	20	0	89*	7	0	76*	-1	-8
Cc1ccc(-n2c(SCC(=O)N3CCN(c4ccccn4)CC3)nnc2N2CCCC2)cc1	1	-3	-9	18	-9	·	·	·
COc1ccc(/C=C/C(=O)N2CCN(C)CC2)cc1OC	9	-3	-4	-4	-8	·	·	·
Cc1cc(C(=O)N2CCC(Cc3ccccc3)CC2)ccc1[N+](=O)[O-]	-7	-3	64*	4	8	43	1	5
COc1cccc(NC(=O)Cn2c3ccccc3c3nc4n(c(=O)c32)CCCS4)c1	6	0	83*	11	0	50	1	4
